Test results published in ChEMBL document CHEMBL1944627, “[¹⁸F]GE-180: a novel fluorine-18 labelled PET tracer for imaging Translocator protein 18 kDa (TSPO)” (Bioorg Med Chem Lett, 2012).

Legend:
[1] = molecular target: Translocator protein (Rattus norvegicus, UniProt P16257); test: Displacement of [3H]PK11195 from TSPO receptor in Wistar rat heart homogenate after 15 mins; assay type: tissue-based
[2] = tested on: Brain; test: Biodistribution in Sprague-Dawley rat whole brain at 1 to 3 MBq, iv after 2 mins by gamma counting; assay type: ADME, organism-based; details: in vivo
Procedure, shortened: (§1)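 Tracer formulated in Dulbecco's PBS and given iv, about 1–3 MBq at 10 MBq/mL, under 4% isoflurane, to naive rats (n = 3). Animals were killed at set times after injection. Brain was dissected into regions including striatum and olfactory bulbs, and activity was counted by gamma counter. Values are % id/g, and regional ratios were taken between times or regions.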

[3] = tested on: Rattus norvegicus; test: Biodistribution in Sprague-Dawley rat olfactory bulbs at 1 to 3 MBq, iv after 30 mins by gamma counting; assay type: ADME, organism-based, Olfactory bulb; details: in vivo, 0.5 h; procedure, shortened: as §1
[4] = Ratio of drug uptake in olfactory bulb to striatum in Sprague-Dawley rat at 1 to 3 MBq, iv after 30 mins by gamma counting; details: in vivo, 0.5 h
[5] = Ratio of drug uptake in striatum in Sprague-Dawley rat at 1 to 3 MBq, iv after 2 mins to drug uptake in striatum in Sprague-Dawley rat at 1 to 3 MBq, iv after 30 mins; details: in vivo
[6] = Lipophilicity, log D of the compound at pH 7.4; assay type: physicochemical; details: buffer
[7] = Metabolic stability in Sprague-Dawley rat brain assessed as compound remaining at 1 to 3 MBq, iv after 60 mins by HPLC analysis; assay type: ADME, organism-based; details: read-out: Stability
Procedure, shortened: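 Radiotracer was injected iv into rats. Brain and plasma were sampled at 10, 30 and 60 min post injection to follow metabolic fate. Brain radioactivity at 60 min is expressed as % parent tracer remaining.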

[8] = Metabolic stability in Sprague-Dawley rat brain assessed as compound remaining at 1 to 3 MBq, iv after 30 mins by HPLC analysis; assay type: ADME, organism-based; details: read-out: Stability

Translocator protein, sequence (P16257 whole entry, looked up): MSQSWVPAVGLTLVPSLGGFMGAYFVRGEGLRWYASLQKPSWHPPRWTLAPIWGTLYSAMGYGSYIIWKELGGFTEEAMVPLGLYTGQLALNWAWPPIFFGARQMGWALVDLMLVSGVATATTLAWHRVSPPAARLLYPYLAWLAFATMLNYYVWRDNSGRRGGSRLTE

Structure (SMILES) | Ki [1] [nM] | Drug uptake [2] [% ID/g] | Drug uptake [3] [% ID/g] | Ratio [4] | Ratio [5] | logD [6] | remaining at 1 h [7] [%] | remaining at 0.5 h [8] [%]
CCN(CC)C(=O)C1CCCc2c1c1ccc(F)cc1n2CCF (racemic) | 1.05 | – | – | – | – | – | – | –
CCN(CC)C(=O)C1CCCc2c1c1ccc(OC)cc1n2CC[18F] (stereo not drawn) | – | 0.36 | 0.39 | 4.33 | 4 | – | – | –
CCCN(CCC)C(=O)C1CCCc2c1c1ccccc1n2CCF (racemic) | 0.7 | – | – | – | – | 2.98 | – | –
O=C(C1CCCc2c1c1ccccc1n2CC[18F])N1CCCCC1 (stereo not drawn) | – | 0.51 | 0.25 | – | – | – | 83 | –
CCN(CC)C(=O)C1CCCc2c1c1cc(F)ccc1n2CC[18F] (stereo not drawn) | – | 0.56 | 0.41 | – | – | – | 84 | –
O=C(C1CCCc2c1c1ccccc1n2CCF)N1CCCC1 (racemic) | 503 | – | – | – | – | 2.18 | – | –
CCCN(CCC)C(=O)C1CCCc2c1c1ccccc1n2CC[18F] (stereo not drawn) | – | 0.49 | 0.4 | 2.2 | 2.39 | – | – | –
COc1ccc(OC)c(CN(C(=O)CF)c2ccccc2Oc2ccccc2)c1 | – | – | – | – | – | – | 91 | –
CCN(CC)C(=O)C1CCCc2c1c1cc(OC)ccc1n2CC[18F] (stereo not drawn) | – | 0.39 | 0.31 | 3.88 | 4.25 | – | 76 | –
CCCCCCN(CCCCCC)C(=O)C1CCCc2c1c1ccccc1n2CCF (racemic) | 0.7 | – | – | – | – | 2.13 | – | –
CN(C)C(=O)C1CCCc2c1c1ccccc1n2CCF (racemic) | 502 | – | – | – | – | 1.7 | – | –
CCN(CC)C(=O)C1CCCc2c1c1cc(OC)c(F)cc1n2CC[18F] (stereo not drawn) | – | 0.29 | 0.21 | 3.5 | 4.17 | – | – | –
O=C(C1CCCc2c1c1ccccc1n2CCF)N1CCOCC1 (racemic) | 607 | – | – | – | – | 1.53 | – | –
CCN(CC)C(=O)C1CCCc2c1c1cc(F)c(OC)cc1n2CCF (racemic) | 3.1 | – | – | – | – | 2.08 | – | –
CCCN(C)C(=O)C1CCCc2c1c1ccccc1n2CC[18F] (stereo not drawn) | – | 0.39 | 0.25 | 2.5 | 3.5 | – | – | –
CC(C)N(C(=O)C1CCCc2c1c1ccccc1n2CC[18F])C(C)C (stereo not drawn) | – | 0.48 | 0.25 | 2.78 | 5.11 | – | 43 | –
COc1ccc(OC)c(CN(C(=O)C[18F])c2ccccc2Oc2ccccc2)c1 | – | 0.74 | 0.49 | – | – | – | – | –
CC(C)N(C(=O)C1CCCc2c1c1ccccc1n2CCF)C(C)C (racemic) | 1.7 | – | – | – | – | 2.28 | – | –
CN(Cc1ccccc1)C(=O)C1CCCc2c1c1ccccc1n2CC[18F] (stereo not drawn) | – | 0.55 | 0.34 | 3.4 | 4.7 | – | 81 | –
CCN(CC)C(=O)C1CCCc2c1c1ccc(OC)cc1n2CCF (racemic) | 5.5 | – | – | – | – | 2.41 | – | –
CCC(C)N([11CH3])C(=O)c1cc2ccccc2c(-c2ccccc2Cl)n1 (stereo not drawn) | – | 0.28 | 0.21 | – | – | – | 100 | –
CCOc1ccc2c(c1)c1c(n2CC[18F])CCCC1C(=O)N(CC)CC (stereo not drawn) | – | 0.33 | 0.25 | 2.5 | 3 | – | – | –
CCN(CC)C(=O)C1CCCc2c1c1c(OC)cccc1n2CC[18F] (racemic) | – | 0.52 | 0.36 | – | – | – | 90 | –
O=C(C1CCCc2c1c1ccccc1n2CCF)N1CCCCC1 (racemic) | 18.3 | – | – | – | – | 2.53 | – | –
O=C(C1CCCc2c1c1ccccc1n2CCF)N1CCCCCC1 (racemic) | 4.4 | – | – | – | – | 2.35 | – | –
CC(C)N(C)C(=O)C1CCCc2c1c1cc(F)ccc1n2CCF (racemic) | 8.23 | – | – | – | – | 2.72 | – | –
CCCN(CC)C(=O)C1CCCc2c1c1ccccc1n2CCF (racemic) | 0.38 | – | – | – | – | – | – | –

Structure (SMILES) | Ki [1] [nM] | Drug uptake [2] [% ID/g] | Drug uptake [3] [% ID/g] | Ratio [4] | Ratio [5] | logD [6] | remaining at 1 h [7] [%] | remaining at 0.5 h [8] [%]
CCN(CC)C(=O)C1CCCc2c1c1c(OC)cc(OC)cc1n2CCF (racemic) | 4.34 | – | – | – | – | 1.95 | – | –
CCN(CC)C(=O)C1CCCc2c1c1cc(F)c(OC)cc1n2CC[18F] (stereo not drawn) | – | 0.33 | 0.25 | 2.78 | 3 | – | – | –
CCCN(CC)C(=O)C1CCCc2c1c1ccccc1n2CC[18F] (stereo not drawn) | – | 0.45 | 0.46 | 2.09 | 1.77 | – | – | –
CCN(CC)C(=O)C1CCCc2c1c1cc(O)ccc1n2CCF (racemic) | 135 | – | – | – | – | 1.7 | – | –
CCOc1ccc2c(c1)c1c(n2CCF)CCCC1C(=O)N(CC)CC (racemic) | 3.1 | – | – | – | – | 2.56 | – | –
CCN(CC)C(=O)C1CCCc2c1c1c(F)cccc1n2CC[18F] (stereo not drawn) | – | 0.5 | 0.51 | – | – | – | 93 | –
CCN(Cc1ccccc1)C(=O)C1CCCc2c1c1ccccc1n2CC[18F] (stereo not drawn) | – | 0.48 | 0.34 | 3.4 | 4.3 | – | 76 | –
CCN(CC)C(=O)[C@@H]1CCCc2c1c1c(OC)cccc1n2CC[18F] | – | 0.53 | 0.23 | – | – | – | – | –
O=C(NCc1ccccc1)C1CCCc2c1c1ccccc1n2CCF (racemic) | 28.6 | – | – | – | – | 2.47 | – | –
CC(C)N(C)C(=O)C1CCCc2c1c1ccccc1n2CCF (racemic) | 4 | – | – | – | – | 2.2 | – | –
CCN(Cc1ccccc1)C(=O)C1CCCc2c1c1ccccc1n2CCF (racemic) | 0.73 | – | – | – | – | 2.84 | – | –
CCN(CC)C(=O)C1Sc2ccccc2-c2c1c1ccccc1n2CCF (stereo not drawn) | 0.67 | – | 0.17 | 1.42 | 2.16 | – | – | 95
CC(C)N(C)C(=O)C1CCCc2c1c1ccccc1n2CC[18F] (stereo not drawn) | – | 0.53 | 0.35 | 3.18 | 4.54 | – | 74 | –
CCN(CC)C(=O)C1CCCc2c1c1cc(F)ccc1n2CCF (racemic) | 3.8 | – | – | – | – | 2.37 | – | –
CCN(CC)C(=O)C1CCCc2c1c1ccccc1n2CC[18F] (stereo not drawn) | – | 0.53 | 0.39 | 3.25 | 4.08 | – | 62 | –
CCCCCCN(CCCCCC)C(=O)C1CCCc2c1c1ccccc1n2CC[18F] (stereo not drawn) | – | 0.06 | 0.1 | 1.11 | 0.44 | – | – | –
O=C(C1CCCc2c1c1ccccc1n2CC[18F])N1CCCCCC1 (stereo not drawn) | – | 0.45 | 0.33 | 4.13 | 5.38 | – | 79 | –
CCN(CC)C(=O)C1CCCc2c1c1ccccc1n2CCF (racemic) | 5.4 | – | – | – | – | 2.78 | – | –
CN(Cc1ccccc1)C(=O)C1CCCc2c1c1cc(F)ccc1n2CCF (racemic) | 1.45 | – | – | – | – | 3.1 | – | –
CCN(CC)C(=O)C1CCCc2c1c1ccc(F)cc1n2CC[18F] (stereo not drawn) | – | 0.52 | 0.48 | 1.92 | 1.8 | – | – | –
CN(Cc1ccccc1)C(=O)C1CCCc2c1c1ccccc1n2CCF (racemic) | 1.3 | – | – | – | – | 2.42 | – | –
CCN(CC)C(=O)C1CCCc2c1c1cc(OC)c(F)cc1n2CCF (racemic) | 1.5 | – | – | – | – | 2.38 | – | –
CCCN(C)C(=O)C1CCCc2c1c1ccccc1n2CCF (racemic) | 2.2 | – | – | – | – | 1.99 | – | –
O=C(C1CCCc2c1c1ccccc1n2CC[18F])N1CCCC1 (stereo not drawn) | – | 0.34 | 0.12 | – | – | – | – | –
CCN(CC)C(=O)C1CCCc2c1c1c(OC)cccc1n2CCF (racemic) | 2.4 | – | – | – | – | 2.95 | – | –
CCN(CC)C(=O)[C@H]1CCCc2c1c1c(OC)cccc1n2CC[18F] | – | 0.53 | 0.45 | – | – | – | 94 | –
CCN(CC)C(=O)C1CCCc2c1c1cc(OC)ccc1n2CCF (racemic) | 1.9 | – | – | – | – | 2.71 | – | –
